Structures are written as SMILES.

A short description of the test: Inhibition of bovine testis hyaluronidase type 4 after 20 mins by modified Morgan-Elson method. Also on record: species or system Bos taurus. Put shortly: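 Bovine testis hyaluronidase (Type IV-S, 400 NF units/mL stock) preincubated with sample in 0.1 mol/L acetate buffer pH 3.5, 20 min, 37 °C. Activated with 2.5 mmol/L CaCl2 for 20 min, then rooster-comb potassium hyaluronate (0.4 mg/mL stock) added for 40 min. Stopped with NaOH, boiled with boric acid, p-dimethylaminobenzaldehyde colour read at 585 nm. Percent inhibition corrected against blanks.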

For orientation: IC50 means the concentration that inhibits the measured activity by half. Higher therefore signals lower potency. Regarding `COc1cc(/C=C/C(=O)O[C@H](C(=O)O)[C@](O)(Cc2ccc(O)c(O)c2)C(=O)O)ccc1O` [CIMICIFUGIC ACID A], the IC50 amounted to 112 µM.
As for `COc1ccc(/C=C/C(=O)O[C@H](C(=O)O)[C@](O)(Cc2ccc(O)c(O)c2)C(=O)O)cc1O` [CIMICIFUGIC ACID B], the figure is 82 µM; as for `O=C(/C=C/c1ccc(O)cc1)O[C@H](C(=O)O)[C@](O)(Cc1ccc(O)c(O)c1)C(=O)O` [CIMICIFUGIC ACID C], 251 µM.
Regarding `O=C(/C=C/c1ccc(O)c(O)c1)O[C@H](C(=O)O)[C@](O)(Cc1ccc(O)cc1)C(=O)O` [CIMICIFUGIC ACID D], the IC50 worked out at 153 µM. This IC50 is about 1.6-fold lower than that of the compound before.
In the case of `COc1cc(/C=C/C(=O)O[C@H](C(=O)O)[C@](O)(Cc2ccc(O)cc2)C(=O)O)ccc1O` [CIMICIFUGIC ACID E], the IC50 turned out to be 120 µM.
`COc1ccc(/C=C/C(=O)O[C@H](C(=O)O)[C@](O)(Cc2ccc(O)cc2)C(=O)O)cc1O` [CIMICIFUGIC ACID F] came in with an IC50 of 92 µM. This IC50 and that of the compound before are within 1.5-fold of each other.
As for `COc1ccc(/C=C/C(=O)O[C@H](C(=O)O)[C@](O)(Cc2ccc(O)c(O)c2)C(=O)O)cc1OC` [CIMICIFUGIC ACID G], the figure is 138 µM.
`O=C(O[C@H](C(=O)O)[C@](O)(Cc1ccc(O)c(O)c1)C(=O)O)c1ccc(O)cc1` [CIMICIFUGIC ACID H] registered an IC50 of 525 µM.
With `COc1cc(/C=C/C(=O)O[C@H](C(=O)O)[C@](O)(Cc2ccc(O)c(O)c2)C(=O)O)cc(OC)c1O` [CIMICIFUGIC ACID I] the figure was 143 µM; with `COc1cc(/C=C/C(=O)O[C@H](C(=O)O)[C@](O)(Cc2ccc(O)cc2)C(=O)O)cc(OC)c1O` [CIMICIFUGIC ACID J], 193 µM.
With `O=C(/C=C/c1ccc(O)c(O)c1)O[C@H](C(=O)O)[C@](O)(Cc1ccc(O)c(O)c1)C(=O)O` [FUKINOLIC ACID], half-maximal inhibition (IC50) was put at 144 µM.
With `O=C(/C=C/c1ccc(O)c(O)c1)O[C@H](Cc1ccc(O)c(O)c1)C(=O)O` [ROSMARINIC ACID] the figure was 545 µM; with `COc1cc(/C=C/C(=O)O[C@H](C(=O)O)[C@](O)(Cc2ccc(O)c(O)c2)C(=O)O)ccc1O[C@@H]1O[C@H](CO)[C@H](O)[C@H](O)[C@H]1O` [SHOMASIDE A], 573 µM.
As for `COc1cc(/C=C/C(=O)O[C@H](C(=O)O)[C@](O)(Cc2ccc(O)cc2)C(=O)O)ccc1O[C@@H]1O[C@H](CO)[C@H](O)[C@H](O)[C@H]1O` [SHOMASIDE B], the figure is 430 µM.
With `COc1cc(/C=C/C(=O)O[C@H](C(=O)O)[C@](O)(Cc2ccc(O)cc2)C(=O)O)ccc1O[C@@H]1O[C@H](CO)[C@@H](O)[C@H](O)[C@H]1O` [SHOMASIDE C] the figure was 663 µM; with `COC(=O)C(O)C(Cc1ccc(O)cc1)(OC(=O)/C=C/c1ccc(O[C@@H]2O[C@H](CO)[C@@H](O)[C@H](O)[C@H]2O)c(OC)c1)C(=O)O` (some centres not stated) [SHOMASIDE D], greater than 658 µM.
Compound `COc1cc(OC(=O)/C=C/c2ccc(O[C@@H]3O[C@H](CO)[C@H](O)[C@H](O)[C@H]3O)c(OC)c2)ccc1CCO` [SHOMASIDE E] yielded an IC50 greater than 790 µM.

The values are drawn from ChEMBL document CHEMBL1157074, “Hyaluronidase inhibitors from "Cimicifugae Rhizoma" (a mixture of the rhizomes of Cimicifuga dahurica and C. heracleifolia)” (J Nat Prod, 2010).
